In brackets after ≈: the same amount, converted by molar mass. Each block holds one molecule with its values, some of them ahead of it. Activity calls are given as the source filed them. The calls are words filed in the database; no cut-off is given here.
Experiments:
[1] = target: Kynurenine 3-monooxygenase (Rattus norvegicus, UniProt O88867); experiment: Inhibition of rat liver KMO using [3,5-3H]-kynurenine substrate
Homo sapiens [2] = species on record: Homo sapiens; experiment: Activity at TR (unknown origin)
How it was run: (§1)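 Eight-point serial dilutions tested in an in-house AlphaScreen-based nuclear receptor panel; activity derived from nonlinear regression curves.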

Homo sapiens [3] = species on record: Homo sapiens; experiment: Activity at RXR (unknown origin); how it was run: as §1
[4] = target: T1, Vitamin D3 receptor (Homo sapiens) (UniProt P11473); experiment: Activity at VDR (unknown origin); how it was run: as §1
T1 sequence (whole entry): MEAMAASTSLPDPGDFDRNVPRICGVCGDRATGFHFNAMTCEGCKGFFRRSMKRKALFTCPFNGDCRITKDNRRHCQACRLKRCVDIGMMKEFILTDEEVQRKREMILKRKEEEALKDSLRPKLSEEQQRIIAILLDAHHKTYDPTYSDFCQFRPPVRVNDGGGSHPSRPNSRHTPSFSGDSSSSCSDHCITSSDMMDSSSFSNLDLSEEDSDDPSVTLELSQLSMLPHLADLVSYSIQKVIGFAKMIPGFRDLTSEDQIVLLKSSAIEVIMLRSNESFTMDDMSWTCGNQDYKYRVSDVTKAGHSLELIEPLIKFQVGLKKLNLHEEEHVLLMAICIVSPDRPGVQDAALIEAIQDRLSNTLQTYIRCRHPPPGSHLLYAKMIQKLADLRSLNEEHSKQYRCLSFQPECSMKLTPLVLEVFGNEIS

[5] = target: T2, Bile acid receptor (Homo sapiens) (UniProt Q96RI1); experiment: Activity at FXR (unknown origin); how it was run: as §1
T2 sequence (whole entry): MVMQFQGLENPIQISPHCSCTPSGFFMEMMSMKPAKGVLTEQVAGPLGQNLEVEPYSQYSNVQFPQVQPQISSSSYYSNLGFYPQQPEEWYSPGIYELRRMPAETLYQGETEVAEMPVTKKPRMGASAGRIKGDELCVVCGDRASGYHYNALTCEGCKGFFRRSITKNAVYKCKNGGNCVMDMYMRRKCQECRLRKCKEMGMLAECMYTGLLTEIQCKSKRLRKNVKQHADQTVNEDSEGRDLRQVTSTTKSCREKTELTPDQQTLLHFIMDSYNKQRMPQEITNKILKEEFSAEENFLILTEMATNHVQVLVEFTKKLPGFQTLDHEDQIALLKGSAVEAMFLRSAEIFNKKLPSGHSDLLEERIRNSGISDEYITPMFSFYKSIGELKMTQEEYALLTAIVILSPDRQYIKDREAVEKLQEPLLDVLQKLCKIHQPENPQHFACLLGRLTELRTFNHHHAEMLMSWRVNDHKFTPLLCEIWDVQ

Homo sapiens [6] = species on record: Homo sapiens; experiment: Activity at LXR (unknown origin); how it was run: as §1
Homo sapiens [7] = species on record: Homo sapiens; experiment: Activity at PPAR (unknown origin); how it was run: as §1
[8] = target: T3, Glucocorticoid receptor (Homo sapiens) (UniProt P04150); experiment: Activity at GR (unknown origin); how it was run: as §1
T3 sequence (whole entry): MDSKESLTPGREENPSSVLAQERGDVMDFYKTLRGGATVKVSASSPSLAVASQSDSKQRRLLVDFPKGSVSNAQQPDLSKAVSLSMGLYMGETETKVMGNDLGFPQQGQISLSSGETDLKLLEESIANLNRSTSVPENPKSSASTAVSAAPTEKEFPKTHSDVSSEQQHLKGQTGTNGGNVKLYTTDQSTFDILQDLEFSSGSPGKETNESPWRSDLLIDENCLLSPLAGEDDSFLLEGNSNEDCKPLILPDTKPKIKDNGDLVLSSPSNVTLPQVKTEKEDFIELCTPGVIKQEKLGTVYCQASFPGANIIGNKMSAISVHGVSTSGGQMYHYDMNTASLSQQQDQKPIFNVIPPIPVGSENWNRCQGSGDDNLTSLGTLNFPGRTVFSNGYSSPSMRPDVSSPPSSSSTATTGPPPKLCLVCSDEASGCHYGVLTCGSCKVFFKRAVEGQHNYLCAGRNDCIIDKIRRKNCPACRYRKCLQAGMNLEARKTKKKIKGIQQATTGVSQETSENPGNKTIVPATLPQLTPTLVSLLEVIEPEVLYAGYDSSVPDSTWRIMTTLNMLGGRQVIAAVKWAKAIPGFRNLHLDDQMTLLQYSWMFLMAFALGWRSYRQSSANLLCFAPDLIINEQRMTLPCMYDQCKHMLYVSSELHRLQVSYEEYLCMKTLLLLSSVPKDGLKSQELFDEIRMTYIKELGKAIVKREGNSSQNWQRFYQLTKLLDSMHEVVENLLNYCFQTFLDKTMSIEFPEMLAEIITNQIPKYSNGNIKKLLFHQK

[9] = target: T4, 2-amino-3-carboxymuconate-6-semialdehyde decarboxylase (Homo sapiens, UniProt Q8TDX5); experiment: Inhibition of ACMSD in human primary hepatocytes assessed as increase in intracellular NAD+ levels at 5 uM after 48 hrs by NAD/NADH-Glo assay; type: cell-based
Target sequence in this assay (Q8TDX5 whole entry, looked up): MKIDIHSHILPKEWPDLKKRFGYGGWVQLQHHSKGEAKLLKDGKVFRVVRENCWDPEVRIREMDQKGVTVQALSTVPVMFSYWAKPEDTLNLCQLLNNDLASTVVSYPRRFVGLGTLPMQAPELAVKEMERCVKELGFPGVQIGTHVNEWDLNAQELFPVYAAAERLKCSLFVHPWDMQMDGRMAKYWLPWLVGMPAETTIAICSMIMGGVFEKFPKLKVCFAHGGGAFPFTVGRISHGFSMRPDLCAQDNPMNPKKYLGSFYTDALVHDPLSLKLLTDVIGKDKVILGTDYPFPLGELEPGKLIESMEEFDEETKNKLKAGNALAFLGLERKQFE

[10] = target: T4, 2-amino-3-carboxymuconate-6-semialdehyde decarboxylase; experiment: Inhibition of human ACMSD expressed in Pichia pastoris using ACMS as substrate by coupled spectrophotometric assay
How it was run: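 Recombinant enzyme purified from Pichia pastoris; ACMS substrate generated in a pre-assay mix from 10 μM 3-hydroxyanthranilic acid by Ralstonia metallidurans 3-hydroxyanthranilate 3,4-dioxygenase, formation monitored at 360 nm. Enzyme and compound then added together; activity from initial rate of absorbance decrease minus a no-enzyme control. Serial dilutions, 1.0% DMSO throughout. IC50 from concentration–response curves, mean ± SD of three independent experiments.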
Target sequence in this assay (Q8TDX5 whole entry): as the sequence (Q8TDX5 whole entry, looked up) above

[11] = AUClast in CD1 mouse at 0.5 mg/kg, iv measured up to 24 hrs post dose; type: ADME, organism-based; set-up: dose 0.5 mg/kg, time < 24 hr, route intravenous; details: in vivo
How it was run: (§2)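 Mice given 0.5 mg/kg IV in saline containing 5% (v/v) DMSO and 20% (v/v) PEG400; blood pharmacokinetic parameters reported as means.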

[12] = Half life in CD1 mouse at 0.5 mg/kg, iv measured up to 24 hrs post dose; type: ADME, organism-based; details: in vivo; how it was run: as §2
[13] = Solubility of compound in PBS buffer at pH 7.4 after 24 hrs by UV/vis-spectroscopic analysis; type: physicochemical
How it was run: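 Compound in PBS pH 7.4 with 1% DMSO mixed, incubated 24 h and vacuum-filtered; filtrate read by UV/vis and relative solubility calculated from summed readings against a standard. Reported in mg/mL.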

[14] = Drug uptake in mouse central nervous system at 5 mg/kg, po in presence of P-gp inhibitor Elacridar; type: ADME, organism-based; details: in vivo
[15] = AUClast in mouse blood at 5 mg/kg, po measured up to 8 hrs post dose; type: ADME, organism-based; set-up: time < 8 hr, dose 5 mg/kg, route oral
How it was run: (§3)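 Mice dosed orally at 5 mg/kg in 0.5% (w/v) HPMC in water with 5% (v/v) DMSO; blood, liver and kidney concentrations followed to 8 h. AUC0–8h given in h·ng/mL; parameters reported as means.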

[16] = Tmax in CD1 mouse at 5 mg/kg, po measured up to 8 hrs post dose; type: ADME, organism-based; details: in vivo; how it was run: as §3
HepG2 = experiment: Cytotoxicity against human HepG2 cells assessed as reduction in cell viability after 4 hrs by celltiter-glo assay; type: cell-based; details: hepg2, 4 h
How it was run: (§4)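 HepG2 or AML12 cells, 5 × 10^3 per well, exposed to compound for 4 h at 37 °C. Viability read as ATP by CellTiter-Glo luminescence; tamoxifen control.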

[17] = Cytotoxicity against mouse AML-12 cells assessed as reduction in cell viability after 4 hrs by celltiter-glo assay; type: cell-based; details: aml-12, 4 h; how it was run: as §4
[18] = AUClast in mouse liver at 5 mg/kg, po measured up to 8 hrs post dose; type: ADME, organism-based; set-up: dose 5 mg/kg, time < 8 hr, route oral; how it was run: as §3
[19] = Oral bioavailability in CD1 mouse at 5 mg/kg measured up to 8 hrs after dose; type: ADME, organism-based; details: in vivo; how it was run: as §3
[20] = AUClast in mouse kidney at 5 mg/kg, po measured up to 8 hrs post dose; type: ADME, organism-based; set-up: time < 8 hr, dose 5 mg/kg, route oral; how it was run: as §3
Cytochrome P450 2C19 = Cytochrome P450 2C19 (Homo sapiens, UniProt P33261); experiment: Inhibition of recombinant human CYP2C19 expressed in baculosomes expression system using fluorogenic-BOMCC as substrate by fluorescent homogeneous assay; type: ADME
How it was run: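 Recombinant CYP baculosomes with fluorogenic substrates, at concentrations below their Km; homogeneous fluorescence read-out, run in triplicate. IC50 classes: <1 μM potent, 1–10 μM moderate, >10 μM weak or none.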

[21] = Clearance in CD1 mouse at 0.5 mg/kg, iv measured up to 24 hrs post dose; type: ADME, organism-based; details: in vivo; how it was run: as §2
[22] = Apparent passive permeability from apical to basolateral side in MDCK2-MDR1 cells at 3 uM after 90 mins by LC-MS/MS analysis; type: ADME, cell-based, Canis lupus familiaris; details: dog, MDCK-MDR1
How it was run: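 MDCKII-MDR1 monolayers, HBSS transport medium pH 7.4; compound 3 μM for 90 min, run with and without a P-gp inhibitor, n = 3. Quantified by LC-MS/MS as analyte/internal-standard peak-area ratio; monolayer integrity checked with Lucifer yellow. Papp given in nm/sec, A>B.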

[23] = target: T5, Nuclear receptor subfamily 1 group I member 2 (Homo sapiens, UniProt O75469); experiment: Activity at PXR (unknown origin); how it was run: as §1
T5 sequence (O75469 whole entry): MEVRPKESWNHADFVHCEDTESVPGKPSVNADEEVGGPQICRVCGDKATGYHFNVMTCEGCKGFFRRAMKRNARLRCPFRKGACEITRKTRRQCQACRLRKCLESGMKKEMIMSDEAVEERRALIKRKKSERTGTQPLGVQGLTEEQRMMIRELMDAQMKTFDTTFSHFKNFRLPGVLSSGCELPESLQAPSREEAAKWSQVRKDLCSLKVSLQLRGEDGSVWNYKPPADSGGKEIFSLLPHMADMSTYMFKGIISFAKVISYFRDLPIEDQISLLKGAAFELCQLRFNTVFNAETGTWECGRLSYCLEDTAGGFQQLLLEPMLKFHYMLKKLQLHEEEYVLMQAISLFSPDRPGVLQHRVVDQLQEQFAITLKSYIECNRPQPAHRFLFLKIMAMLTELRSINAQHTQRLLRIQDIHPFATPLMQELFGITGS

[24] = Cmax in CD1 mouse at 5 mg/kg, po measured up to 8 hrs after dose; type: ADME, organism-based; set-up: dose 5 mg/kg, route oral; details: in vivo; how it was run: as §3
[25] = Volume of distribution at steady state in CD1 mouse at 0.5 mg/kg, iv measured up to 24 hrs post dose; type: ADME, organism-based; details: in vivo, read-out: Vdss; how it was run: as §2
[26] = Drug uptake in mouse central nervous system at 5 mg/kg, po; type: ADME, organism-based; details: in vivo
[27] = target: Voltage-gated inwardly rectifying potassium channel KCNH2 (Homo sapiens, UniProt Q12809); experiment: Displacement of red fluorescent channel ligand tracer from human ERG expressed in CHO cell membranes
How it was run: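 Fluorescence polarisation kit: membranes from CHO cells stably expressing hERG, with a red fluorescent high-affinity tracer; competitors detected by tracer displacement, seen as lowered polarisation. Final DMSO 1%; E-4031 reference.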

Sequence of Cytochrome P450 2C19 (P33261 whole entry): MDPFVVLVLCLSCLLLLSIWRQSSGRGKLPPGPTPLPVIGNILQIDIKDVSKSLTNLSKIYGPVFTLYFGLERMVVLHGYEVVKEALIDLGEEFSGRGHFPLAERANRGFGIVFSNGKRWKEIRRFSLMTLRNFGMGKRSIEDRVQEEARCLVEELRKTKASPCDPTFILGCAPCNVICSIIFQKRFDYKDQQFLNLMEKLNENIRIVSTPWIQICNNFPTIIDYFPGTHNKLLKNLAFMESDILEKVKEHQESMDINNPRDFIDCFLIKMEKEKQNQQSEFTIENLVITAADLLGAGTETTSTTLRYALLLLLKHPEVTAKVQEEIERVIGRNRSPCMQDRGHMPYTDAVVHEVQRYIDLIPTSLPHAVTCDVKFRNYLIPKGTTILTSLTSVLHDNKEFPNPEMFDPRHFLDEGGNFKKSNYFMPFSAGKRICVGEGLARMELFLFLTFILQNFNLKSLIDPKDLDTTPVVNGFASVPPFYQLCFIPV
Sequence of Kynurenine 3-monooxygenase (O88867 whole entry): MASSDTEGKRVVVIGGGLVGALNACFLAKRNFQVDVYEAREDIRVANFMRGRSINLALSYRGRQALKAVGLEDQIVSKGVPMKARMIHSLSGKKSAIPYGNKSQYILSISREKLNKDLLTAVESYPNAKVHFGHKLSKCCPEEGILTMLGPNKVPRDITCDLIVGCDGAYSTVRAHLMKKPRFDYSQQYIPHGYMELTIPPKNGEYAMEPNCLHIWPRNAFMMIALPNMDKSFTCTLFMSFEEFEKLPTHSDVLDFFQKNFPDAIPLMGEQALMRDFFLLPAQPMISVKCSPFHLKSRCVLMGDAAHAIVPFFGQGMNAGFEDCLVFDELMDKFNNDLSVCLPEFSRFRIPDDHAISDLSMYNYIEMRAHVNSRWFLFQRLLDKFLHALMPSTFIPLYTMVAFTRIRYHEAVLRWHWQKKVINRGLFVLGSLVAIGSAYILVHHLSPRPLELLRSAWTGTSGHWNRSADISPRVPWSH
Sequence of Voltage-gated inwardly rectifying potassium channel KCNH2 (Q12809 whole entry): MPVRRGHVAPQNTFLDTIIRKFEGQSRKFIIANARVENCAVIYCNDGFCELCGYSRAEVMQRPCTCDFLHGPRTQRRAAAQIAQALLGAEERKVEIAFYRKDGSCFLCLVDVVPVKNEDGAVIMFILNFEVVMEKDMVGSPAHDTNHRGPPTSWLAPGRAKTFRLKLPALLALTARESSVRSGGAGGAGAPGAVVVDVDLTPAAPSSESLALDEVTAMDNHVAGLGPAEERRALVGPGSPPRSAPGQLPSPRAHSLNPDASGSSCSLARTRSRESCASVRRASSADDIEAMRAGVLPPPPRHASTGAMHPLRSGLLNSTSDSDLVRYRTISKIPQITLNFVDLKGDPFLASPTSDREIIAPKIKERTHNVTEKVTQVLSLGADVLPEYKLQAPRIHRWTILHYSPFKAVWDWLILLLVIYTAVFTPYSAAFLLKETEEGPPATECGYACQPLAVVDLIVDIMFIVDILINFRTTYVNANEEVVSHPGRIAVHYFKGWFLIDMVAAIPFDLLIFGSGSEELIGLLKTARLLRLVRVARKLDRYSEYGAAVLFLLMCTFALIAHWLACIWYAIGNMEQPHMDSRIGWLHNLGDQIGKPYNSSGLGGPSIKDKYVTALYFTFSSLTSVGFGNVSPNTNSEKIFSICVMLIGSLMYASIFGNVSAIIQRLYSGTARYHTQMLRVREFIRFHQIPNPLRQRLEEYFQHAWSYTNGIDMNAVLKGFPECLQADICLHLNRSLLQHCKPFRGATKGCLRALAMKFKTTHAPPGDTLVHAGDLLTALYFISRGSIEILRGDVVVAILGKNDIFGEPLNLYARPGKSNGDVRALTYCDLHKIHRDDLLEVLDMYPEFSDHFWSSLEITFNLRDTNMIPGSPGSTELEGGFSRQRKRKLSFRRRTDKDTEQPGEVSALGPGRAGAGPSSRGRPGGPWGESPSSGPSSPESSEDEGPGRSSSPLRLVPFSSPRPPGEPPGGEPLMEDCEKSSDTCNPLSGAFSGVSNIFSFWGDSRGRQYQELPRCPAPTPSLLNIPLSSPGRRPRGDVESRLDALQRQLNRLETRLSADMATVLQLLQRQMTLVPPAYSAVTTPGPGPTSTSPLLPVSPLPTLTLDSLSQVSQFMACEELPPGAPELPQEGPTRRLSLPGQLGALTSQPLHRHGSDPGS

IC50 [1]: 20 nM
SMILES: O=C(O)C1CC1C(=O)c1ccc(Cl)c(Cl)c1 (stereo not given)

Activity (Homo sapiens [2]): inactive
Activity (Homo sapiens [3]): inactive
Activity [4]: inactive
Activity [5]: inactive
Activity (Homo sapiens [6]): inactive
Activity (Homo sapiens [7]): inactive
Activity [8]: inactive
inhibition [9]: Active
SMILES: N#Cc1c(-c2cccs2)nc(SCc2cccc(-c3nnn[nH]3)c2)[nH]c1=O

IC50 [10]: 151 nM
SMILES: O=C(O)c1cccc(CSc2nc(-c3ccccc3)c(Cl)c(=O)[nH]2)c1

IC50 [10]: 316 nM
SMILES: N#Cc1c(Cl)nc(SCc2cccc(C(=O)O)c2)nc1-c1ccccc1

AUC(0-t) at 24 h [11]: 6900 ng·h/mL
half-life [12]: 4.02 h
solubility at 24 h [13]: 1000 µg/mL (≈ 2540 µM)
Drug uptake [14]: Not Active
AUC(0-t) at 8 h [15]: 1620 ng·h/mL
Tmax [16]: 2 h
AUC(0-t) at 8 h [18]: 4290 ng·h/mL
bioavailability [19]: 2.3%
AUC(0-t) at 8 h [20]: 2830 ng·h/mL
IC50 (Cytochrome P450 2C19): 100 nM
clearance [21]: 1.2 mL/min/kg
Papp A→B at 1.5 h, 3 µM [22]: 0.584 ×10⁻⁶ cm/s
Activity [23]: Not Active
Cmax [24]: 255 ng/mL
Vd [25]: 0.306 L/kg
Drug uptake [26]: Not Active
IC50 [10]: 3 nM
SMILES: N#Cc1c(-c2cccs2)nc(SCc2cccc(-c3nn[nH]n3)c2)[nH]c1=O
Activity (HepG2): Non-Toxic
Activity [17]: Non-Toxic
inhibition (INH) [27]: Not Active

IC50 [10]: 99 nM
SMILES: O=C(O)c1cccc(CSc2nc(-c3ccccc3)c(Br)c(=O)[nH]2)c1

IC50 [10]: 4450 nM
SMILES: N#Cc1c(-c2ccccc2)nc(SCc2ccccc2)[nH]c1=O

IC50 [10]: 20 nM
SMILES: N#Cc1c(-c2cccs2)nc(SCc2cccc(C(=O)O)c2)[nH]c1=O

IC50 [10]: 1900 nM
SMILES: Cc1nc(SCc2cccc(C(=O)O)c2)[nH]c(=O)c1C#N

IC50 [10]: 3350 nM
SMILES: N#Cc1c(-c2cccs2)nc(SCc2cccc(-c3noc(C(F)(F)F)n3)c2)[nH]c1=O

IC50 [10]: 89 nM
SMILES: N#Cc1c(C2CCCCC2)nc(SCc2cccc(C(=O)O)c2)[nH]c1=O

IC50 [10]: 1050 nM
SMILES: O=C(O)c1cccc(CSc2nc(-c3ccccc3)cc(=O)[nH]2)c1

IC50 [10]: 45 nM
SMILES: N#Cc1c(-c2ccccc2)nc(SCc2cccc(C(=O)O)c2)[nH]c1=O

IC50 [10]: 1750 nM
SMILES: N#Cc1c(-c2cccs2)nc(SCc2cccc(C(=O)NO)c2)[nH]c1=O
